{"data": "Measurements gathered from unrelated publications", "target": "Adenosine receptor A1 (ADORA1, Homo sapiens, UniProt P30542)", "Sequence (P30542 1-326, as in one of the studies)": "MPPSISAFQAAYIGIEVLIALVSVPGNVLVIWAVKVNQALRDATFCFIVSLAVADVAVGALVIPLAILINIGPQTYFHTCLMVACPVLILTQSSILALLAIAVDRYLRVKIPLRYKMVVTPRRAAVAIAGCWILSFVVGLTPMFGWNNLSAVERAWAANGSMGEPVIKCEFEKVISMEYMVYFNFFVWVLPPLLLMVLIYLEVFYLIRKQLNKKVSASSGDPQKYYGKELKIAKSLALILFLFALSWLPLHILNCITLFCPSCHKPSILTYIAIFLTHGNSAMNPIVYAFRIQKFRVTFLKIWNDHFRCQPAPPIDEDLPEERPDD"}
{"Structure (SMILES)": "CC(C)N1CCC[C@H]1CNC(=O)c1cn(C2CCCC2)c(=O)c2c1c1ccccc1n2C", "assay": "ligand displacement, radioligand", "conditions": "10 µM", "inhibition": "-1%"}
{"Structure (SMILES)": "c1ccc(C(NCCNC(c2ccccc2)c2ccccc2)c2ccccc2)cc1", "assay": "cell-free assay", "conditions": "10 µM", "inhibition": "30%"}
{"Structure (SMILES)": "COCc1c(-c2cc3cc(C)cc(OC)c3s2)c2c(N)ncnn2c1CN1CCNC(=O)C1", "assay": "ligand displacement, radioligand", "conditions": "10 µM", "inhibition": "16%"}
{"Structure (SMILES)": "CN(CCN1CCC(OC(=O)Nc2ccccc2-c2ccccc2)CC1)C(=O)c1ccc(CN2CCC(C(N)=O)CC2)cc1", "assay": "ligand displacement, radioligand", "conditions": "1 µM", "inhibition": "0%"}
{"Structure (SMILES)": "O=C(Nc1cccnn1)N1CCN([C@@H]2CCOc3cc(C(F)(F)F)ccc32)CC1", "assay": "cell-free assay", "conditions": "20 µM", "inhibition": "17%"}
{"Structure (SMILES)": "COc1ccc(SC[C@@]23C[C@@H]2[C@@H](n2cnc4c(NC(C5CCCC5)C5CCCC5)nc(Cl)nc42)[C@H](O)[C@@H]3O)cc1OC", "assay": "ligand displacement, radioligand", "conditions": "10 µM", "inhibition": "39%"}
{"Structure (SMILES)": "COc1ccc(S(=O)(=O)N2CCCCC2)cc1C", "assay": "ligand displacement, radioligand", "conditions": "10 µM", "inhibition": "< 30%"}
{"Structure (SMILES)": "CCSC[C@@]12C[C@@H]1[C@@H](n1cnc3c(NC(C4CCCC4)C4CCCC4)nc(Cl)nc31)[C@H](O)[C@@H]2O", "assay": "ligand displacement, radioligand", "conditions": "10 µM", "inhibition": "54%"}
{"Structure (SMILES)": "C[C@H](C(=O)N[C@H]1COc2ccccc2[C@@H]1S(C)(=O)=O)c1ccc(F)cc1", "assay": "cell-free assay", "conditions": "10 µM", "inhibition": "1%"}
{"Structure (SMILES)": "CSC[C@@]12C[C@@H]1[C@@H](n1cnc3c(NC(C4CCCC4)C4CCCC4)nc(SC)nc31)[C@H](O)[C@@H]2O", "assay": "ligand displacement, radioligand", "conditions": "10 µM", "inhibition": "15%"}
{"Structure (SMILES)": "CCN(CC)CCCC[C@H](NC(=O)[C@H](CC(C)C)NC(=O)[C@H](C)NC(=O)[C@H](Cc1ccccc1)NC(=O)c1ccc(C(C)(C)C)cc1)C(=O)N[C@@H](CO)C(=O)OC", "assay": "ligand displacement, radioligand", "conditions": "10 µM", "inhibition": "4%"}
